Compounds with a hit are over-represented: about 4.1% of the library has one in this group of screens.
UPR CHOP act = apoptotic UPR (CHOP) activation | CHO-CHOP luciferase reporter, luminescence; percent of tunicamycin response over DMSO baseline | activation, % at 10 µM | 0.34% of 330,000 active | AID 449763;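 active means at 10 µM dose, activation of 40% or more, normalized to positive control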;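 further: 100% = tunicamycin at 10 µg/mL and 0% = DMSO alone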
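measured by = luciferase luminescence | assay system = CHO-CHOP cells, stable luciferase reporter of PERK-eIF2a-CHOP signalling | amount = 500 reporter cells seeded per well | timing = 6 h compound exposure at 37 °C after overnight seeding | controls = positive tunicamycin 10 µg/mL, negative DMSO alone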
Apaf-1 inh = human Apaf-1 inhibition | reconstituted apoptosome caspase-3 activity, DEVD-Rh110 fluorescence | inhibition, % at 20 µM | 0.71% of 330,000 active | AID 489030; active means inhibition of at least 40% at 20 µM;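 further: plate controls were DMSO wells for no effect and DEVD-CHO caspase inhibitor wells for full effect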
Target sequence (O14727 whole entry, looked up): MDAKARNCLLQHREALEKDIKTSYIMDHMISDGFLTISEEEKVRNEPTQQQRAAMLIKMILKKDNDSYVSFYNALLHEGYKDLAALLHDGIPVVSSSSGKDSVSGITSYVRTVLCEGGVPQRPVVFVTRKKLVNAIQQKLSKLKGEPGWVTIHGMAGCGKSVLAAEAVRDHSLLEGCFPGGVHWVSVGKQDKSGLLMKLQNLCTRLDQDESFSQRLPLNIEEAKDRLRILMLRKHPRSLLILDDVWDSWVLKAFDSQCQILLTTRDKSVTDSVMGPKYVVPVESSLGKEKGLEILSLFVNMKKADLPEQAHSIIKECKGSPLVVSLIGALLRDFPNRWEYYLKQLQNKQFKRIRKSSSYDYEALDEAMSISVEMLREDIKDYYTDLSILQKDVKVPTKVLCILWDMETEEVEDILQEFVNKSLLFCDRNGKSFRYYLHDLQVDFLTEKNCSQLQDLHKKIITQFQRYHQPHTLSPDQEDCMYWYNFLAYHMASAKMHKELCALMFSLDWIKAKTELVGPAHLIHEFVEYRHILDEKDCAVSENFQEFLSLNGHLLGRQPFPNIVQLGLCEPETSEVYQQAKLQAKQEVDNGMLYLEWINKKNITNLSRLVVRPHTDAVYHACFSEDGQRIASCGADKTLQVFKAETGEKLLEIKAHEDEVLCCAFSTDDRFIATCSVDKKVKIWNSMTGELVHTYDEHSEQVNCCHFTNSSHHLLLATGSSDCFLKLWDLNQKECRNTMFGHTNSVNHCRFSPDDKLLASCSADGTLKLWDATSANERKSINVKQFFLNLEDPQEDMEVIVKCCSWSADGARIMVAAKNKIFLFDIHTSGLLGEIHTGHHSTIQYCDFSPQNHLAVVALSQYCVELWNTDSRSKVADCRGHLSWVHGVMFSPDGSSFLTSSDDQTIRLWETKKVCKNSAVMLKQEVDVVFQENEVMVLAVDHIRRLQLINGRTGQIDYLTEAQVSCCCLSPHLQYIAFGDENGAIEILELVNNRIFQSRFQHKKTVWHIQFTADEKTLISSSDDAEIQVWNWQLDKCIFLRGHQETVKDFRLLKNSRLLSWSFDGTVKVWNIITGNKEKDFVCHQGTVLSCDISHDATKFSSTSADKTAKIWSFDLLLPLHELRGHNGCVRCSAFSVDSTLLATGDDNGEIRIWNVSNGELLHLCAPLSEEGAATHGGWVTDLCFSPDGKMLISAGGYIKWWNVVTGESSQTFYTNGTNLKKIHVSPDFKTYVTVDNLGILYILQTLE
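System: reconstituted apoptosome with Apaf-1, cytochrome c, caspase-9, procaspase-3, dATP; Signal: Rh110 fluorescence intensity; Schedule: 30 min compound preincubation, 50 min activation, room temperature; Reagent: cytochrome c trigger plus (Z-DEVD)2-Rh110 caspase-3 substrate.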
UPR XBP1 act = activators of adaptive arm of unfolded protein response (XBP1); activation, % at 20 µM; CHO-XBP1 luciferase reporter, IRE1-XBP1 UPR activation, luminescence; percent of tunicamycin response, DMSO as zero; 0.33% of 330,000 active;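 active means versus positive control, 20 µM dose yields 30% or more activation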;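 further: 100% = tunicamycin at 10 µg/mL and 0% = DMSO only wells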
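assay system = CHO-XBP1 luciferase reporter cells | amount = 1000 cells/well | buffer or medium = F12 plus 10% FBS | compound dosing = single point, 20 µM final compound, 1% DMSO | incubation = 16-18 h cell attachment at 37 °C, then 6 h compound exposure | detection = Steady-Glo luminescence read | controls = tunicamycin 10 µg/mL and vehicle-only wells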
Mdm2 MdmX PPI = disrupts the human Mdm2-MdmX interaction; AID 485346; O15151+Q00987; SaOS-2 split-luciferase Mdm2/MdmX complementation, luminescence; 3% of 330,000 active; inhibition, % at 8 µM;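 active means inhibition of at least 50% at 8 µM in the primary screen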
UBC13 inh = blocks human UBC13 polyubiquitin chain formation; P61088; TR-FRET; inhibition, % at 20 µM; 0.47% of 330,000 active; AID 485273; in the data active means inhibition above about 45%, passing the limit was not always enough
Mdm2 MdmX conf = human Mdm2/MdmX binding inhibition, confirmed; shares compounds with Mdm2 MdmX PPI; luminescent assay; inhibition, % at 8 µM; 55% of 10,000 active; in the data active means inhibition above about 40%
FLuc counter = inhibits full-length luciferase, flagging false Mdm2/MdmX hits | shares compounds with Mdm2 MdmX PPI | SaOS-2 full-length luciferase counterscreen, luminescence | inhibition, % at 8 µM | 77% of 6,200 active;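 active means mean inhibition at 8 µM reaching about 37%, which flags the compound as non-specific, limit read from the data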;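 further: p53-null SaOS-2 cells with luciferase driven by a doxycycline-inducible promoter; compound on cells about two nights before reading with doxycycline added after day one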
Apaf-1 inh conf2 = confirmation of Apaf-1 inhibitors; shares compounds with Apaf-1 inh; reconstituted apoptosome, caspase-3 DEVD-Rh110 fluorescence; inhibition, % at 20 µM; 25% of 1,800 active;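 active means mean inhibition of at least 40% at 20 µM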;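 further: plate controls were DMSO wells for no effect and DEVD-CHO caspase inhibitor control wells for full effect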
Rh110 quench = counter-screen for Apaf-1 inhibitors: fluorescence interference; 1,800 tested, under 10 active; shares compounds with Apaf-1 inh; Rh110 fluorescence interference, quenched caspase reaction; activation (fluorescence interference), % at 20 µM;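 active means signal rise of 40% or more at 20 µM, treated as a fluorescence artifact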
Apaf1 inh interf = shows fluorescence interference in the Apaf-1 inhibitor assay format. shares compounds with Apaf-1 inh. fluorescence interference counterscreen, Apaf-1 assay format. IC50, µM. 460 tested, under 10 active. AID 588538; call rule not given here
An asterisk follows results filed as active; . = no result shown.

SMILES | UPR CHOP act | Apaf-1 inh | UPR XBP1 act | Mdm2 MdmX PPI | UBC13 inh | Mdm2 MdmX conf | FLuc counter | Apaf-1 inh conf2 | Rh110 quench | Apaf1 inh interf
Cc1ccc(OCCC(=O)OCC(=O)NC2CCS(=O)(=O)C2)cc1 (stereo unspecified) | -1.1 | 0.9 | 1.1 | 3.9 | -2.5 | . | . | . | . | .
CCOc1cccc(CNCCO)c1OCc1ccc(Cl)cc1 | 0.4 | 12.2 | -2.5 | -9.3 | 2.9 | . | . | . | . | .
O=C1CN(CC(=O)NC2CCCc3ccccc32)CCN1 (stereo unspecified) | 1.3 | 1.1 | 0.5 | -3.4 | 6.4 | . | . | . | . | .
CC(=O)N(Cc1ccc(F)cc1)C1=C(NCCc2ccccc2)C(=O)c2ccccc2C1=O | 2.4 | 77.9* | 1.1 | 80.2* | -67.4 | 84.5* | 52.2* | 75.7* | 2.6 | >100
COc1ccc(S(=O)(=O)N2CCOC2CNC(=O)C(=O)NCCc2c[nH]c3ccccc23)cc1C (stereo unspecified) | -0.6 | 13.3 | -2.5 | 25.4 | 8.0 | . | . | . | . | .
Cc1nc(-n2[nH]c3c(c2=O)CCCC3)[nH]c(=O)c1Cc1ccccc1 | 24.7 | 6.3 | 17.9 | 58.1* | -59.8 | 64.2* | 30.8 | . | . | .
Cc1ccc(S(=O)(=O)NC(C(=O)N2CCOCCOCCOCC2)c2ccccc2)cc1 (stereo unspecified) | -0.5 | 0.8 | -1.7 | -2.6 | -1.9 | . | . | . | . | .
COc1ccc(C(=O)Nc2ccc(C(=O)Nc3cccc(C)c3)cc2)cc1 | 2.4 | -10.4 | 0.3 | 55.7* | 5.1 | 39.1 | 73.1* | . | . | .
Cc1cccc(OCC(O)Cn2c(=N)n(Cc3ccccc3)c3ccccc32)c1 (stereo unspecified) | 1.9 | 57.8* | 2.9 | 87.6* | 36.2 | 63.5* | 64.1* | 11.4 | 11.0 | .
Cc1cc(-c2ccc(N=Nc3c(S(=O)(=O)O)cc4cc(S(=O)(=O)O)cc(N)c4c3O)c(C)c2)ccc1N=Nc1c(S(=O)(=O)O)cc2cc(S(=O)(=O)O)cc(N)c2c1O | -4.7 | 98.3* | -11.2 | 62.4* | -18.6 | 56.6* | 47.8* | . | . | .
CCOc1cccc(C(=O)Nc2ccc3c(c2)OCCO3)c1 | -1.4 | 8.3 | -6.2 | -94.7 | -6.4 | . | . | . | . | .
CC(=O)Nc1nc(C)c(-c2csc(Nc3ccc(O)cc3)n2)s1 | 14.1 | 10.3 | -1.0 | 66.2* | -16.4 | 68.5* | 43.5* | . | . | .
COc1ccc(/C=N/NC(=O)c2[nH]c3ccc(Br)cc3c2-c2ccccc2)c(C(=O)O)c1OC | 1.4 | -10.6 | 1.5 | -10.1 | 6.7 | . | . | . | . | .
CCOC(=O)c1c(S(=O)(=O)NCC(=O)N2CCN(c3ccc(F)cc3)CC2)c(C)n(C)c1C | 0.2 | -5.1 | -1.1 | 4.8 | -7.0 | . | . | . | . | .
Cc1cc(Nc2cccc(Cl)c2)nc(NCc2ccccc2)n1 | 3.0 | 43.0* | 11.8 | 58.6* | 48.9* | 39.6 | 61.9* | 14.5 | 6.0 | .
O=C(CNc1cccc2ccccc12)N/N=C/C(Br)=C/c1ccccc1 | 1.6 | 64.9* | 1.5 | 59.1* | -50.9 | 37.2 | 47.0* | 2.0 | 7.1 | .
Cc1ccc(S(=O)(=O)Nc2ccc3c(c2)CC(=O)N([C@H](C)CO)C[C@@H](C)[C@H](CN(C)Cc2ccc(-c4ccccc4)cc2)O3)cc1 | 7.2 | 41.0* | 23.0 | 81.8* | 12.2 | 39.1 | 62.8* | -2.0 | 7.2 | .
C=CCc1cccc(/C=N/NC(=O)CNc2cccc3ccccc23)c1O | 1.5 | 96.4* | 3.6 | 71.2* | -17.4 | 66.0* | 38.9* | 13.4 | 4.5 | .
Cc1ccccc1NC1=C/C(=N\S(=O)(=O)c2ccc(C(=O)O)cc2)c2ccccc2C1=O | 5.9 | 96.7* | 1.7 | 84.7* | -164.5 | 21.6 | . | 98.2* | 3.1 | >100
CCOC(=O)c1c2c(n(C)c1C)C(=O)C(=O)c1ccc(Br)cc1-2 | -7.4 | 95.6* | -3.9 | 95.0* | -60.9 | 98.0* | 48.4* | 71.6* | 5.8 | >100
O=c1c2ccccc2nc2n1-c1ccccc1CCC2 | 0.0 | -9.9 | -1.9 | -8.6 | 4.6 | . | . | . | . | .
O=C(Nc1ccc2c(c1)CCCN2C(=O)c1ccccc1)c1ccccc1Br | -0.1 | 20.8 | 2.4 | 79.0* | -3.3 | 46.5* | 77.5* | . | . | .
COc1ccccc1NC1=C(N2CCCCC2)C(=O)c2ccccc2C1=O | -0.4 | 95.0* | 0.1 | 73.6* | -16.9 | 46.1* | 4.2 | 95.2* | 4.5 | >100
COc1cccc(NC(=O)CN(C)C(=O)CCCc2nc3ccccc3s2)c1 | 0.2 | 4.1 | 0.1 | 26.3 | 3.8 | . | . | . | . | .
CN(C)c1ccc(N2C(=NC(=O)c3ccccc3)SC3CS(=O)(=O)CC32)cc1 (stereo unspecified) | 1.2 | 13.1 | -3.0 | 30.7 | 3.8 | . | . | . | . | .
SMILES | UPR CHOP act | Apaf-1 inh | UPR XBP1 act | Mdm2 MdmX PPI | UBC13 inh | Mdm2 MdmX conf | FLuc counter | Apaf-1 inh conf2 | Rh110 quench | Apaf1 inh interf
COCCNC(=O)c1ccc2c(Cl)c3c(nc2c1)CCC3 | 2.5 | 0.1 | -4.2 | -26.2 | 5.0 | . | . | . | . | .
Oc1ccccc1/C=N/Nc1cc(N2CCCC2)nc(N2CCCC2)n1 | 8.3 | 97.7* | -1.6 | 50.0 | -12.5 | 29.6 | . | 99.8* | 3.5 | >100
c1ccc(-c2nc(NCc3cccnc3)c3ccccc3n2)cc1 | -0.3 | 0.2 | 0.7 | 33.1 | 10.1 | . | . | . | . | .
CN1c2ccccc2C(C)(C)C12C=Nc1c(cc(N3CCOCC3)c3ccccc13)O2 (stereo unspecified) | -0.2 | 68.5* | -1.5 | 58.7* | -15.5 | 13.8 | . | 19.2 | 2.9 | .
O=C(O)c1ccc(S(=O)(=O)/N=C2\C=C(Nc3ccccc3F)C(=O)c3ccccc32)cc1 | 18.8 | 96.3* | 5.8 | 72.3* | -168.2 | 64.8* | 5.2 | 98.2* | -3.8 | >100
CC1=NN(c2ccc(Cl)cc2)C(=O)C1 | -1.6 | 39.3 | -0.1 | -4.8 | -9.8 | . | . | . | . | .
COc1ccc(NC(=O)c2nnn(CC(=O)Nc3ccc4c(c3)OCO4)c2N)cc1OC | -0.5 | -15.5 | -1.6 | 28.0 | -2.1 | . | . | . | . | .
COc1ccc(CN2CCN(C(c3ccc(F)cc3)c3ccc(F)cc3)CC2)c(OC)c1OC | 2.9 | 47.9* | -6.1 | 80.9* | 24.7 | 44.8* | 68.8* | 7.3 | -8.7 | .
